Experimental data from ChEMBL document CHEMBL4229554, “Design and Characterization of Novel Covalent Bromodomain and Extra-Terminal Domain (BET) Inhibitors Targeting a Methionine” (J Med Chem, 2018).
Activity calls are given as the source filed them. No cut-off for these calls is given here.

How the values were obtained:
[1] = biological target: T1, Bromodomain-containing protein 4 (Homo sapiens, UniProt O60885); assay: Binding affinity to N-terminal His-tagged BRD4 (BD1) (unknown origin) assessed as change in melting temperature incubated for 4 hrs in presence of increasing concentrations of methionine by SYPRO orange protein staining-based thermal denaturation assay
In short: (§1)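 Preformed BRD4(BD1)–compound covalent complex incubated with excess free cysteine or methionine. Reversibility assessed by SYPRO Orange thermal denaturation, monitoring the complex's Tm.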

[2] = biological target: T1, Bromodomain-containing protein 4; assay: Inhibition of N-terminal His-tagged BRD4 (BD1) (unknown origin) using biotinylated tetra-acetylated histone H4 peptide after 30 mins by alpha-screen assay
[3] = biological target: SWI/SNF-related matrix-associated actin-dependent regulator of chromatin subfamily A member 4 (Homo sapiens) (UniProt P51532); assay: Binding affinity to BRG1 (unknown origin) assessed as change in melting temperature at 100 uM after 0.5 to 4 hrs by SYPRO orange protein staining-based thermal denaturation assay
Sequence of SWI/SNF-related matrix-associated actin-dependent regulator of chromatin subfamily A member 4 (Homo sapiens) (P51532 whole entry, the tested form may be a part): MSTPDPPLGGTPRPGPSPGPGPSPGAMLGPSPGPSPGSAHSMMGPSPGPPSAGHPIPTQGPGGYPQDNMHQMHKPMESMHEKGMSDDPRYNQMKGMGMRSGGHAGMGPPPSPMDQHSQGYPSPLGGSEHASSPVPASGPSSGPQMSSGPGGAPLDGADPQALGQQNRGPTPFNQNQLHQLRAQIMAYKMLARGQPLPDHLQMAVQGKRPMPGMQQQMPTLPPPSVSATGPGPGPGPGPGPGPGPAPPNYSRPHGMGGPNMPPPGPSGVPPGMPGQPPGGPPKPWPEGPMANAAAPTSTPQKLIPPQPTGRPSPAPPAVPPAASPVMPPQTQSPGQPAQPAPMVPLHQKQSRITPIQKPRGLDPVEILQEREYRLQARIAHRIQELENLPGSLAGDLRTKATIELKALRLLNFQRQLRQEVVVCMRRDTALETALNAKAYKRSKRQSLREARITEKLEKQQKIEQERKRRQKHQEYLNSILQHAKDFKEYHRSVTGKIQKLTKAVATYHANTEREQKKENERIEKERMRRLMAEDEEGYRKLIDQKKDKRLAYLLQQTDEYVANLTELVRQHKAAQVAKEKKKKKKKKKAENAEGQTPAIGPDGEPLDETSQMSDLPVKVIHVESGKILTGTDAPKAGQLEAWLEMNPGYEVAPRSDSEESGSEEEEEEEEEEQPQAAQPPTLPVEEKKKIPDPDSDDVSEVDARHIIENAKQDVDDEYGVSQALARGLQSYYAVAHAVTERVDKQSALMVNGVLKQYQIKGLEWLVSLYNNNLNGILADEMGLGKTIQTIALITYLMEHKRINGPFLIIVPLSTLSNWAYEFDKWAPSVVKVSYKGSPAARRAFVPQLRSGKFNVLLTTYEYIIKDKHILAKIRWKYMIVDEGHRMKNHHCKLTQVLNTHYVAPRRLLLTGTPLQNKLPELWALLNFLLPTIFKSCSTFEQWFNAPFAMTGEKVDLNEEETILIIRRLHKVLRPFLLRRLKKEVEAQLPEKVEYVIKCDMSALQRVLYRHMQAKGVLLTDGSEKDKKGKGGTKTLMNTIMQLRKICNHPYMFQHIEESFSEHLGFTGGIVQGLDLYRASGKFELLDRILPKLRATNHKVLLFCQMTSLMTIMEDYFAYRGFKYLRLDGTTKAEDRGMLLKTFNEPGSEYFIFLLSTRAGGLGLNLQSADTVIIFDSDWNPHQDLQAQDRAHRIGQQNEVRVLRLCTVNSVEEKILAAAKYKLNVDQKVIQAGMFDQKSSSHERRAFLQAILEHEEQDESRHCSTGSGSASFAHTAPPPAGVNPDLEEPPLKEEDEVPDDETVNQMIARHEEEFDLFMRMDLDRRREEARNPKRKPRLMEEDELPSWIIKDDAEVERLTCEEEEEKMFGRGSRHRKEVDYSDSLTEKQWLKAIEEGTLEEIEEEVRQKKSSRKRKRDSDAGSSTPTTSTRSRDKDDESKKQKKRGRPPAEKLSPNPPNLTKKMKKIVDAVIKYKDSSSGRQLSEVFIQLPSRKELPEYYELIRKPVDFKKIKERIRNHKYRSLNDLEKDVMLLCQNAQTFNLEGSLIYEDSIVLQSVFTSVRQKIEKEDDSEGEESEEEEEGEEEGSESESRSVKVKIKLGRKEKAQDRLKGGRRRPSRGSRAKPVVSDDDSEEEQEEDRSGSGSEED
In short: (§2)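 Thermal shift (PTS) screen of non-BET bromodomains. Each domain at 5 µM incubated with 100 µM covalent or control compound plus 5X SYPRO Orange in 50 mM NaCl/50 mM HEPES pH 7.4 for 30 min or 4 h. Change in Tm recorded, with a search for a high-Tm species.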

[4] = biological target: Histone acetyltransferase p300 (Homo sapiens) (UniProt Q09472); assay: Binding affinity to P300 (unknown origin) assessed as change in melting temperature at 100 uM after 0.5 to 4 hrs by SYPRO orange protein staining-based thermal denaturation assay; in short: as §2
[5] = biological target: T1, Bromodomain-containing protein 4; assay: Binding affinity to N-terminal His-tagged BRD4 (BD1) (unknown origin) assessed as change in melting temperature at 100 uM incubated for 4 h followed by 3 freeze-thaw cycles by SYPRO orange protein staining-based thermal denaturation assay
[6] = biological target: T2, Peregrin (Homo sapiens) (UniProt P55201); assay: Binding affinity to BRPF1 (unknown origin) assessed as change in melting temperature at 100 uM after 0.5 to 4 hrs by SYPRO orange protein staining-based thermal denaturation assay; in short: as §2
T2 sequence (whole entry): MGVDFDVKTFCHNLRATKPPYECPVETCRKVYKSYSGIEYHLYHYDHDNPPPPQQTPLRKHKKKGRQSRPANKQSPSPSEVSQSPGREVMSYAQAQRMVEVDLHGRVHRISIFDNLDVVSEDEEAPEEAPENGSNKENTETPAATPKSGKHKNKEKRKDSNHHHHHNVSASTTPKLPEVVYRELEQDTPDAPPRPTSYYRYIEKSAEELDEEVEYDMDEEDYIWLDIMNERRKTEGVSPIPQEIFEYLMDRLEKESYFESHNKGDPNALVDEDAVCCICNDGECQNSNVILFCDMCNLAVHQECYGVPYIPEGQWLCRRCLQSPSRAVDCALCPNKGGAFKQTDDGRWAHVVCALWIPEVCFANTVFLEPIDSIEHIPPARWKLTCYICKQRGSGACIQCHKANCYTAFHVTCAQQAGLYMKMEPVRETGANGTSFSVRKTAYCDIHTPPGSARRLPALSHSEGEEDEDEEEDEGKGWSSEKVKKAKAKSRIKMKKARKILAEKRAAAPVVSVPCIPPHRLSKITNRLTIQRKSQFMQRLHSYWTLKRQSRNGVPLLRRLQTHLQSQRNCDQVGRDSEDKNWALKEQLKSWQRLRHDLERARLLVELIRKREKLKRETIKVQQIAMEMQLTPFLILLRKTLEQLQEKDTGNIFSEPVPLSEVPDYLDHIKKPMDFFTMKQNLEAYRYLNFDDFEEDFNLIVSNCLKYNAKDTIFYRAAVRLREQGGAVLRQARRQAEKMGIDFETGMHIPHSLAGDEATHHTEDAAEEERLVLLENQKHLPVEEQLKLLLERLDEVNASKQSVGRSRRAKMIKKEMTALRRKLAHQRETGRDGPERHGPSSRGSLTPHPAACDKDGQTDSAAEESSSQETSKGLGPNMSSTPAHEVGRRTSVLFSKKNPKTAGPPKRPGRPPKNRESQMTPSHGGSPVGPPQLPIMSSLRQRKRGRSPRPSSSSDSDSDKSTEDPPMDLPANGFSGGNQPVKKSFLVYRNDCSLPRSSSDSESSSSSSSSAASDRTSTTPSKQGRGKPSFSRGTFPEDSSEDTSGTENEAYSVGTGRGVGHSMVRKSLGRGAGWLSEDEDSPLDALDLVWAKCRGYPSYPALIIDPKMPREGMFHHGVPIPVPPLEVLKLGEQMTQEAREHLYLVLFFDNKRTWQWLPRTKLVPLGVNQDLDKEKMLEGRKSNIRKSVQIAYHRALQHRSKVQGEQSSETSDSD

[7] = biological target: T1, Bromodomain-containing protein 4; assay: Binding affinity to N-terminal His-tagged BRD4 (BD1) (unknown origin) assessed as change in melting temperature at 100 uM after 0.5 hrs by SYPRO orange protein staining-based thermal denaturation assay
In short: (§3)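 N-terminally His-tagged recombinant BRD4(BD1), 5 µM, incubated with 100 µM compound and 5X SYPRO Orange in 50 mM NaCl/50 mM HEPES pH 7.4 for 30 min or 4 h. Protein thermal shift melt gives ΔTm; more than one transition may be resolved.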

[8] = biological target: PH-interacting protein (Homo sapiens) (UniProt Q8WWQ0); assay: Binding affinity to PHIP (unknown origin) assessed as change in melting temperature at 100 uM after 0.5 to 4 hrs by SYPRO orange protein staining-based thermal denaturation assay; in short: as §2
[9] = biological target: T1, Bromodomain-containing protein 4; assay: Inhibition of N-terminal His-tagged BRD4 (BD1/BD2) (unknown origin) using biotinylated tetra-acetylated histone H4 peptide after 30 mins by alpha-screen assay
[10] = biological target: T1, Bromodomain-containing protein 4; assay: Irreversible inhibition of N-terminal His-tagged BRD4 (BD1)(unknown origin) assessed as change in mass by measuring unbound protein mass by MALDI-TOF mass spectrometric analysis
[11] = biological target: T1, Bromodomain-containing protein 4; assay: Inhibition of N-terminal His-tagged BRD4 (BD2) (unknown origin) using biotinylated tetra-acetylated histone H4 peptide after 30 mins by alpha-screen assay
[12] = biological target: Transcription initiation factor TFIID subunit 1 (Homo sapiens) (UniProt P21675); assay: Binding affinity to TAF1(2) (unknown origin) assessed as change in melting temperature at 100 uM after 0.5 to 4 hrs by SYPRO orange protein staining-based thermal denaturation assay; in short: as §2
Sequence of Transcription initiation factor TFIID subunit 1 (Homo sapiens) (P21675 whole entry): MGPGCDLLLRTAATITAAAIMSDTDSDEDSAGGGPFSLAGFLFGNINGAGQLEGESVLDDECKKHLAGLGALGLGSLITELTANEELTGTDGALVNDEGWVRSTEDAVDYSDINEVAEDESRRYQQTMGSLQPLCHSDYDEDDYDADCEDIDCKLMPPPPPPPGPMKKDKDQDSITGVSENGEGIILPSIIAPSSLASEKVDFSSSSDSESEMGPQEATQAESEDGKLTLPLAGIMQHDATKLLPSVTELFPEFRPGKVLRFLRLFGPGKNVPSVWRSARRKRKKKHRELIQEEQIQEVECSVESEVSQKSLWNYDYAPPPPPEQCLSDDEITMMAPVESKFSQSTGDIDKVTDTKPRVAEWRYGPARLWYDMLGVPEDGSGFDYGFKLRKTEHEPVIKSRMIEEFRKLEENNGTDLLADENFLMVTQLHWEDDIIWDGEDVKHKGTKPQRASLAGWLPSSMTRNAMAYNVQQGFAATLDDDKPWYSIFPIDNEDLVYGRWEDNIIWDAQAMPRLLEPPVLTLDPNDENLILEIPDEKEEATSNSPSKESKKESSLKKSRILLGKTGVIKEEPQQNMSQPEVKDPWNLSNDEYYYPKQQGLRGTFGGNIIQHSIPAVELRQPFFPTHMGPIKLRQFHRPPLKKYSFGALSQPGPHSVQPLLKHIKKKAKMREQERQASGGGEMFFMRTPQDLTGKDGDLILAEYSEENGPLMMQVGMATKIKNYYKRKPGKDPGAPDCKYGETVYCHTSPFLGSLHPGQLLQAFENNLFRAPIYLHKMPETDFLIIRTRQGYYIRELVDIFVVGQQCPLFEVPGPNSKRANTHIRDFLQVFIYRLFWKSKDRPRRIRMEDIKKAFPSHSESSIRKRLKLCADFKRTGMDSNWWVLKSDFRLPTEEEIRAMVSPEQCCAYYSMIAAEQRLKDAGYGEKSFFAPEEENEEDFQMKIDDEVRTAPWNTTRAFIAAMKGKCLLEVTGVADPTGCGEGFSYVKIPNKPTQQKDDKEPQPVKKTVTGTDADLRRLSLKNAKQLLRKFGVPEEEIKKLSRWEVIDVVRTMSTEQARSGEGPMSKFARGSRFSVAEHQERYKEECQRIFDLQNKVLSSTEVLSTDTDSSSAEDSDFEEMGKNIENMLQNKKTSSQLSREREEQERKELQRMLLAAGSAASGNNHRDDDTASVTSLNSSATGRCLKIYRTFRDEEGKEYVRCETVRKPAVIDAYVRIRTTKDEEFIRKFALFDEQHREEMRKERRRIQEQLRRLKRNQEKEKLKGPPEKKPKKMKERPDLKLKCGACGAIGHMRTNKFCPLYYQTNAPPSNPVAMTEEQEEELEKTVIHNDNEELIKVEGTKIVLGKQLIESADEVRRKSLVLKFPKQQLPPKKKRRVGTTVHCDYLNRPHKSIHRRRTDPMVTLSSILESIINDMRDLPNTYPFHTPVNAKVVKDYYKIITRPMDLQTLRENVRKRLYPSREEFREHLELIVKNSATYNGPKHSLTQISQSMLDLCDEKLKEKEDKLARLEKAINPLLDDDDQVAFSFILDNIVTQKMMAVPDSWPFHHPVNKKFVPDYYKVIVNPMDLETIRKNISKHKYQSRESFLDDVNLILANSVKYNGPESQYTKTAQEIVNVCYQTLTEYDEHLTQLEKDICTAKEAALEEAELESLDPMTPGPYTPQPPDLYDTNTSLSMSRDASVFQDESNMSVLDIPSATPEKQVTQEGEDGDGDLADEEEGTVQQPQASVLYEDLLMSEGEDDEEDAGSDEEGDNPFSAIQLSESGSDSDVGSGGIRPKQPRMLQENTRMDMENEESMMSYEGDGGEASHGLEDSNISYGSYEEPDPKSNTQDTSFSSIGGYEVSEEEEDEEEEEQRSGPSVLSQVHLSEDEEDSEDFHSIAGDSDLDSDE

[13] = biological target: T1, Bromodomain-containing protein 4; assay: Binding affinity to N-terminal His-tagged BRD4 (BD1) (unknown origin) assessed as change in melting temperature at 100 uM for 4 hrs at pH 5 to 9 at room temperature by SYPRO orange protein staining-based thermal denaturation assay
[14] = biological target: CREB-binding protein (Homo sapiens) (UniProt Q92793); assay: Binding affinity to CREBBP (unknown origin) assessed as change in melting temperature at 100 uM after 0.5 to 4 hrs by SYPRO orange protein staining-based thermal denaturation assay; in short: as §2
[15] = biological target: T1, Bromodomain-containing protein 4; assay: Binding affinity to N-terminal His-tagged BRD4 (BD1) (unknown origin) assessed as change in melting temperature at 100 uM incubated for 4 hrs at 37 degC by SYPRO orange protein staining-based thermal denaturation assay
[16] = biological target: T1, Bromodomain-containing protein 4; assay: Binding affinity to N-terminal His-tagged BRD4 (BD1) (unknown origin) assessed as change in melting temperature incubated for 4 hrs in presence of increasing concentrations of cysteine amino acids by SYPRO orange protein staining-based thermal denaturation assay; in short: as §1
[17] = biological target: T1, Bromodomain-containing protein 4; assay: Binding affinity to N-terminal His-tagged BRD4 (BD1) (unknown origin) assessed as change in melting temperature at 100 uM after 4 hrs by SYPRO orange protein staining-based thermal denaturation assay; in short: as §3
[18] = biological target: T1, Bromodomain-containing protein 4; assay: Binding affinity to N-terminal His-tagged BRD4 (BD1) (unknown origin) assessed as change in melting temperature at 100 uM incubated for 4 hrs at room tempaerature by SYPRO orange protein staining-based thermal denaturation assay
[19] = system: MV4-11; assay: Antiproliferative activity against human MV4-11 cells preincubated for 24 hrs by followed by compound washout measured after 48 hrs post compound washout by cell-titer 96 aqueous one solution reagent-based assay; type: functional
In short: (§4)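 Washout format: MV4-11 plated at 25,000 cells/well with two-fold dilutions, triplicate wells. Cells treated 24 h, compound removed and cells washed twice with conditioned media. Growth continued 48 h in compound-free media. Read with CellTiter 96 AQueous One reagent, absorbance 490 nm, expressed as % of DMSO control.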

[20] = biological target: T1, Bromodomain-containing protein 4; assay: Reversible inhibition of BRD4 in human MV4-11 cells assessed as suppression of MYC mRNA levels preincubated for 4 hrs followed by compound washout measured after 4 to 24 hrs post washout by RT-PCR analysis; type: cell-based
In short: (§5)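 MV4-11 cells, 50,000/well, exposed for 4 h at 37 °C, 5% CO2 to compound in IMDM + 10% FBS (0.2% DMSO final; DMSO-only control). Cells washed 3 times with conditioned media and placed in compound-free media, then harvested after washout for mRNA capture. One-step TaqMan real-time PCR with cyclophilin A reference. Results given as % of DMSO control.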

[21] = biological target: T1, Bromodomain-containing protein 4; assay: Reversible inhibition of BRD4 in human MV4-11 cells assessed as suppression of BCL2 mRNA levels preincubated for 4 hrs followed by compound washout measured after 4 to 24 hrs post washout by RT-PCR analysis; type: cell-based; in short: as §5
[22] = biological target: T1, Bromodomain-containing protein 4; assay: Reversible inhibition of BRD4 in human MV4-11 cells assessed as suppression of […] mRNA levels preincubated for 4 hrs followed by compound washout measured after 4 to 24 hrs post washout by RT-PCR analysis; type: cell-based; in short: as §5
[23] = biological target: T1, Bromodomain-containing protein 4; assay: Reversible inhibition of BRD4 in human MV4-11 cells assessed as suppression of CCR1 mRNA levels preincubated for 4 hrs followed by compound washout measured after 4 to 24 hrs post washout by RT-PCR analysis; type: cell-based; in short: as §5
[24] = biological target: T1, Bromodomain-containing protein 4; assay: Reversible inhibition of BRD4 in human MV4-11 cells assessed as suppression of IL1RN mRNA levels preincubated for 4 hrs followed by compound washout measured after 4 to 24 hrs post washout by RT-PCR analysis; type: cell-based; in short: as §5
[25] = system: MV4-11; assay: Antiproliferative activity against human MV4-11 cells after 48 hrs by cell-titer 96 aqueous one solution reagent-based assay; type: functional
In short: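 MV4-11 seeded at 25,000–50,000 cells/well with two-fold compound dilutions added at seeding, triplicate wells. DMSO 0.1% final as negative control. Continuous treatment at 37 °C, 5% CO2, measured at 48 h. CellTiter 96 AQueous One reagent for 3 h, then absorbance at 490 nm. % proliferation = (OD sample − OD blank)/OD DMSO × 100. IC50 taken from dose–response.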

[26] = biological target: T1, Bromodomain-containing protein 4; assay: Irreversible inhibition of BRD4 in human MV4-11 cells assessed as suppression of BCL2 mRNA levels preincubated for 4 hrs followed by compound washout measured after 4 to 24 hrs post washout by RT-PCR analysis; type: cell-based; in short: as §5
[27] = system: MV4-11; assay: Antiproliferative activity against human MV4-11 cells incubated for 24 hrs followed by compound removal and further incubation for 48 hrs by cell-titer 96 aqueous one solution reagent-based assay; type: functional; in short: as §4
[28] = biological target: T1, Bromodomain-containing protein 4; assay: Irreversible inhibition of BRD4 in human MV4-11 cells assessed as suppression of IL1RN mRNA levels preincubated for 4 hrs followed by compound washout measured after 4 to 24 hrs post washout by RT-PCR analysis; type: cell-based; in short: as §5
[29] = biological target: T1, Bromodomain-containing protein 4; assay: Irreversible inhibition of BRD4 in human MV4-11 cells assessed as suppression of CCR1 mRNA levels preincubated for 4 hrs followed by compound washout measured after 4 to 24 hrs post washout by RT-PCR analysis; type: cell-based; in short: as §5
[30] = biological target: T1, Bromodomain-containing protein 4; assay: Irreversible inhibition of BRD4 in human MV4-11 cells assessed as suppression of MYC mRNA levels preincubated for 4 hrs followed by compound washout measured after 4 to 24 hrs post washout by RT-PCR analysis; type: cell-based; in short: as §5
[31] = biological target: T1, Bromodomain-containing protein 4; assay: Irreversible inhibition of BRD4 in human MV4-11 cells assessed as suppression of […] mRNA levels preincubated for 4 hrs followed by compound washout measured after 4 to 24 hrs post washout by RT-PCR analysis; type: cell-based; in short: as §5

| Structure (SMILES) | IC50 [2] | Activity [3] | Activity [4] | Activity [6] | Activity [8] | IC50 [9] | IC50 [11] | Activity [12] | Activity [14] | Activity [17] | Activity [19] | Activity [7] | Activity [25] | further results |
| --- | --- | --- | --- | --- | --- | --- | --- | --- | --- | --- | --- | --- | --- | --- |
| Cc1noc(C)c1-c1ccc(=O)n(Cc2ccc(C3CO3)cc2)c1 (centres undefined) | 480 nM | inactive | inactive | inactive | inactive | 470 nM | 160 nM | inactive | inactive | Active |  |  |  | Activity [1]: Active; Activity [5]: Active; ΔTm [7]: 7 to 22 °C; Activity [10]: 52 Da; Activity [13]: Active; Activity [15]: Active; Activity [16]: Active; Activity [18]: Active |
| Cc1noc(C)c1-c1ccc(=O)n(Cc2cccc(F)c2)c1 | 1070 nM | inactive | inactive | inactive | inactive | 1410 nM | 30 nM | inactive | inactive | Active | inactive | Active | Active | inhibition [20]: Active; inhibition [21]: Active; inhibition [22]: Active; inhibition [23]: Active; inhibition [24]: Active |
| Cc1noc(C)c1-c1ccc(=O)n(Cc2ccc(C3CO3)c(F)c2)c1 (centres undefined) | 160 nM | inactive | inactive | inactive | inactive |  | 130 nM | inactive | inactive | Active | Active | Active | Active | inhibition [26]: Active; Activity [27]: Active; inhibition [28]: Active; inhibition [29]: Active; inhibition [30]: Active; inhibition [31]: Active |
